Laboratory results published in ChEMBL document CHEMBL1136716, “Tripeptide probes for tripeptidyl protease I production via gene transfer” (J Med Chem, 2003).

How the values were obtained:
Type in all cases: functional, organism-based
Mus musculus [1] = species: Mus musculus; experiment: Tested for Color of the Final Reaction Product ofTPP-I Histochemical Staining with compound in the presence of p-anisaldehyde in mouse kidney cell preparations; yellow-green color was observed
In short: (§1)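 Mice were given an anesthetic overdose, then perfused transcardially with 0.9% saline followed by 2% paraformaldehyde in 0.2 M phosphate buffer. Tissues were postfixed 2 h, cryoprotected in 25% sucrose and frozen. Cryostat sections (10 µm) were embedded in 0.5% celloidin and incubated at 37 °C for 4 h in 0.1 M acetate pH 4.5 with 1 mM substrate plus 1 mg/mL of the listed aldehyde. Staining was scored by microscopy on ≥5 sections/animal from ≥3 animals.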

Mus musculus [2] = species: Mus musculus; experiment: Tested for Color of the Final Reaction Product ofTPP-I Histochemical Staining with compound in the presence of p-nitrobenzaldehyde in mouse kidney cell preparations; yellow-greencolor was observed; in short: as §1
Mus musculus [3] = species: Mus musculus; experiment: Tested for Intensity of the Final Reaction Product ofTPP-I Histochemical Staining with compound in the presence of benzaldehyde in mouse kidney cell preparations;; in short: as §1
Mus musculus [4] = species: Mus musculus; experiment: Tested for Intensity of the Final Reaction Product ofTPP-I Histochemical Staining with compound in the presence of p-nitrobenzaldehyde in mouse kidney cell preparations;; in short: as §1
Mus musculus [5] = species: Mus musculus; experiment: Tested for Color of the Final Reaction Product ofTPP-I Histochemical Staining with compound in the presence of benzaldehyde in mouse kidney cell preparations; yellow-green color was observed; in short: as §1
Mus musculus [6] = species: Mus musculus; experiment: Tested for Intensity of the Final Reaction Product ofTPP-I Histochemical Staining with compound in the presence of p-anisaldehyde in mouse kidney cell preparations;; in short: as §1
Mus musculus [7] = species: Mus musculus; experiment: Tested for Color of the Final Reaction Product ofTPP-I Histochemical Staining with compound in the presence of benzaldehyde in mouse kidney cell preparations; yellow-greenautofluorescent color was observed; in short: as §1
Mus musculus [8] = species: Mus musculus; experiment: Tested for Color of the Final Reaction Product ofTPP-I Histochemical Staining with compound in the presence of p-anisaldehyde in mouse kidney cell preparations; yellow-greenautofluorescent color was observed; in short: as §1
Mus musculus [9] = species: Mus musculus; experiment: Tested for Color of the Final Reaction Product ofTPP-I Histochemical Staining with compound in the presence of p-nitrobenzaldehyde in mouse kidney cell preparations; yellow-greenautofluorescent color was observed; in short: as §1
Mus musculus [10] = species: Mus musculus; experiment: Tested for Intensity of the Final Reaction Product ofTPP-I Histochemical Staining with compound in the presence of benzaldehyde in mouse kidney cell preparations; in short: as §1
Mus musculus [11] = species: Mus musculus; experiment: Tested for Intensity of the Final Reaction Product ofTPP-I Histochemical Staining with compound in the presence of p-nitrobenzaldehyde in mouse kidney cell preparations; in short: as §1
Mus musculus [12] = species: Mus musculus; experiment: Tested for Color of the Final Reaction Product ofTPP-I Histochemical Staining with compound in the presence of p-nitrobenzaldehyde in mouse kidney cell preparations; brown color was observed; in short: as §1
Mus musculus [13] = species: Mus musculus; experiment: Tested for Color of the Final Reaction Product ofTPP-I Histochemical Staining with compound in the presence of benzaldehyde in mouse kidney cell preparations; brown color was observed; in short: as §1

| SMILES | Activity (Mus musculus [1]) | Activity (Mus musculus [2]) | Activity (Mus musculus [3]) | Activity (Mus musculus [4]) | Activity (Mus musculus [5]) | Activity (Mus musculus [6]) | Activity (Mus musculus [7]) | Activity (Mus musculus [8]) | Activity (Mus musculus [9]) | Activity (Mus musculus [10]) | Activity (Mus musculus [11]) | Activity (Mus musculus [12]) | Activity (Mus musculus [13]) |
| --- | --- | --- | --- | --- | --- | --- | --- | --- | --- | --- | --- | --- | --- |
| CC(NC(=O)[C@H](C)N)C(=O)N[C@@H](Cc1ccccc1)C(=O)NNc1ccc2c(c1)C(=O)c1ccccc1C2=O (stereo partly specified) | yellow-green color was observed | yellow-green color was observed | yellow-green color was observed | yellow-green color was observed | yellow-green color was observed | yellow-green color was observed | – | – | – | – | – | – | – |
| C[C@H](NC(=O)[C@@H]1CCCN1C(=O)CN)C(=O)n1nc2cccc3c2c1-c1cccc(Cl)c1C3=O | – | – | – | – | – | yellow-greenautofluorescent color was observed | yellow-greenautofluorescent color was observed | yellow-greenautofluorescent color was observed | yellow-greenautofluorescent color was observed | yellow-greenautofluorescent color was observed | yellow-greenautofluorescent color was observed | – | – |
| NCC(=O)N1CCC[C@H]1C(=O)N[C@@H](CO)C(=O)NNc1cccc2c1C(=O)c1ccccc1C2=O | – | – | – | – | – | – | – | – | – | brown color was observed | brown color was observed | brown color was observed | brown color was observed |
